Measured values taken from ChEMBL document CHEMBL1124002, “Antiallergy agents. 1. Substituted 1,8-naphthyridin-2(1H)-ones as inhibitors of SRS-A release” (J Med Chem, 1988).

Columns and labels:
Type in all cases: functional
Cavia porcellus [1] = species: Cavia porcellus; experiment: Percent inhibition of SRS-A release in vitro at a dose of 10 uM in guinea pig
Summary of the method: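 Male Hartley guinea pigs were sensitized with ovalbumin (5 mg ip + 5 mg sc on day 1, 5 mg ip on day 4). About 400 mg chopped lung was preincubated with compound for 12 min at 37 °C in Tyrode's with 10 mM cysteine, then challenged with 20 μg/mL ovalbumin (final) for 0.25 h. SRS-A in ethanol-extracted supernatant was bioassayed on mepyramine-treated ileum against a rat SRS-A standard. Results are % inhibition versus vehicle, from 3-4 lungs.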

Cavia porcellus [2] = experiment: Percent inhibition of bronchospasm in vivo at a dose of 12.5 mg/kg in guinea pig; conditions: Bronchiole
Summary of the method: (§1)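 Guinea pigs were sensitized with ovalbumin and used 3-4 weeks later. They were fasted and anesthetized with dialurethane ip. Compounds were given orally 2 h before challenge. Propranolol 1 mg/kg, indomethacin 5 mg/kg and mepyramine 2 mg/kg were given iv 15 min before a 0.5 min aerosol of 0.5% ovalbumin through the tracheal cannula. The rise in inflation pressure measured bronchoconstriction. Results are % inhibition, 4-5 animals per group.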

Cavia porcellus [3] = experiment: Percent inhibition of bronchospasm in vivo at a dose of 25 mg/kg in guinea pig; conditions: Bronchiole; summary of the method: as §1

Row | Structure (SMILES) | inhibition at 10 µM (Cavia porcellus [1]) | inhibition in vivo at 12.5 mg/kg (Cavia porcellus [2]) | inhibition in vivo at 25 mg/kg (Cavia porcellus [3])
1 | CCCCc1c(O)c2cccnc2n(-c2ccc(F)cc2F)c1=O | 27% |  | 
2 | CCCCc1c(O)c2cccnc2n(-c2ccc(O)cc2)c1=O | 44% |  | 
3 | CCc1c(O)c2cccnc2n(-c2ccccc2)c1=O | 74% | 44% | 
4 | CCCCc1c(OCCO)c2cccnc2n(-c2ccccc2)c1=O | 86% |  | 64%
5 | CCCCc1c(O)c2cnccc2n(-c2ccccc2)c1=O | 0% |  | 
6 | CCCCc1c(OCCN(C)C)c2cccnc2n(-c2ccccc2)c1=O | 0% | 13% | 84%
7 | CCCCc1c(O)c2cccnc2n(CCN(C)C)c1=O | 0% |  | 
8 | CCCCc1c(O)c2cccnc2n(-c2ccc(C(C)O)cc2)c1=O (stereo not given) | 48% |  | 
9 | O=c1c(CCCCc2ccccc2)c(O)c2cccnc2n1-c1ccccc1 | 9% |  | 
10 | C#CCOc1c(CCCC)c(=O)n(-c2ccccc2)c2ncccc12 | 0% |  | 
11 | CCCCc1c(O)c2cncnc2n(-c2ccccc2)c1=O | 9% |  | 
12 | CCCCc1c(=O)c2cccnc2n2c1oc1ccccc12 | 14% |  | 
13 | CCCCc1c(OC(C)=O)c2cccnc2n(-c2ccc(OC)cc2)c1=O | 64% |  | 32%
14 | C=CCc1c(OC(C)=O)c2cccnc2n(-c2ccccc2OC)c1=O | 35% |  | 
15 | C#CCOc1c(CC#C)c(=O)n(-c2ccccc2)c2ncccc12 | 62% | 0% | 
16 | CCCCc1c(O)c2cccnc2n(-c2ccc(OCc3ccccc3)cc2)c1=O | 50% |  | 0%
17 | C=CCc1c(OC(C)=O)c2cccnc2n(-c2ccc(OC)cc2)c1=O | 52% |  | 42%
18 | CCCCc1c(OCC)c2cccnc2n(-c2ccccc2)c1=O | 0% |  | 
19 | CCCCc1c(O)c2c(n(-c3ccccc3)c1=O)NCCC2 | 51% |  | 17%
20 | CCCCCCn1c(=O)c(CCCC)c(O)c2cccnc21 | 63% |  | 15%
21 | CCCCc1c(O)c2cc3ccccc3nc2n(-c2ccccc2)c1=O | 0% |  | 
22 | CCCCc1c(OC(C)=O)c2cccnc2n(-c2ccc(OC(C)=O)c(C(=O)O)c2)c1=O | 17% |  | 

Row | Structure (SMILES) | inhibition at 10 µM (Cavia porcellus [1]) | inhibition in vivo at 12.5 mg/kg (Cavia porcellus [2]) | inhibition in vivo at 25 mg/kg (Cavia porcellus [3])
23 | C=CCc1c(OC(C)=O)c2cccnc2n(-c2cccc(C(F)(F)F)c2)c1=O | 65% |  | 
24 | CCCCc1c(O)c2cccnc2n(-c2ccc(OC)c(OC)c2)c1=O | 57% |  | 0%
25 | CC(C)=CCc1c(O)c2cccnc2n(-c2ccccc2)c1=O | 45% |  | 
26 | CC(=O)Oc1c(CCC2CCCCN2C)c(=O)n(-c2ccccc2)c2ncccc12 (stereo not given) | 19% |  | 
27 | CCCCc1c(OCC2COC(C)(C)O2)c2cccnc2n(-c2ccccc2)c1=O (stereo not given) | 0% |  | 
28 | CCCCc1c(O)c2cccnc2n(-c2cccc(SC)c2)c1=O | 62% |  | 55%
29 | CCCCc1c(O)c2cccnc2n(-c2ccc3c(c2)CCC3)c1=O | 55% |  | 1%
30 | CCCCc1c(O)c2cccnc2n(Cc2ccccc2)c1=O | 0% |  | 
31 | CCCCc1c(O)c2ccncc2n(-c2ccccc2)c1=O | 0% |  | 
32 | CCCCc1c(O)c2nccnc2n(-c2ccccc2)c1=O | 75% |  | 36%
33 | CC(=O)CCc1c(O)c2cccnc2n(-c2ccccc2)c1=O | 36% |  | 
34 | C=CCc1c(O)c2cccnc2n(-c2cccc(OC)c2)c1=O | 56% |  | 46%
35 | O=c1c(C2CCCCC2)c(O)c2cccnc2n1-c1ccccc1 | 66% |  | 45%
36 | CCCCc1c(O)c2cccnc2n(-c2ccc(O)c(C(=O)O)c2)c1=O | 0% |  | 
37 | C=CCc1c(O)c2cccnc2n(-c2cccc(C(F)(F)F)c2)c1=O | 50% |  | 0%
38 | CCCCc1c(OC(C)=O)c2cccnc2n(-c2ccc(S(C)(=O)=O)cc2)c1=O | 26% |  | 
39 | CCCCc1c(O)c2ncccc2n(-c2ccccc2)c1=O | 43% |  | 
40 | CCCCc1c(O)c2cccnc2n(-c2ccc(O)c(C(=O)OCC)c2)c1=O | 65% | 0% | 
41 | CCCCc1c(O)c2cccnc2n(-c2cccnc2)c1=O | 33% |  | 
42 | C=CCc1c(O)c2cccnc2n(-c2ccc(OC)cc2)c1=O | 3% |  | 
43 | CCCCc1c(O)c2cccnc2n(-c2ccc(F)cc2)c1=O | 95% | 0% | 
44 | CCCCc1c(OC(C)=O)c2cccnc2n(-c2cccc([S+](C)[O-])c2)c1=O (stereo not given) | 28% |  | 

Row | Structure (SMILES) | inhibition at 10 µM (Cavia porcellus [1]) | inhibition in vivo at 12.5 mg/kg (Cavia porcellus [2]) | inhibition in vivo at 25 mg/kg (Cavia porcellus [3])
45 | CCCCc1c(O)c2ccccc2n(-c2ccncc2)c1=O | 31% |  | 
46 | O=c1cc(O)c2cccnc2n1-c1ccccc1 | 0% |  | 
47 | CCCCc1c(OC(C)=O)c2cccnc2n(-c2ccc(F)cc2)c1=O | 77% | 34% | 
48 | C=CCc1c(OC(C)=O)c2cccnc2n(-c2cccc(OC)c2)c1=O | 84% | 32% | 
49 | CCCCc1c(O)c2cccnc2n(-c2ccc(Oc3ccccc3)cc2)c1=O | 54% |  | 0%
50 | CC1(CCc2c(O)c3cccnc3n(-c3ccccc3)c2=O)OCCO1 | 52% |  | 0%
51 | CCCCc1c(O)nc2ncccc2c1O | 15% |  | 
52 | CC(C)=CCc1c(O)c2nccnc2n(-c2ccccc2)c1=O | 69% |  | 10%
53 | CCCCc1c(OCCOCC)c2cccnc2n(-c2ccccc2)c1=O | 0% |  | 
54 | CCCCCCCCc1c(O)c2cccnc2n(-c2ccccc2)c1=O | 51% |  | 0%
55 | CCCCc1c(OCCCO)c2cccnc2n(-c2ccccc2)c1=O | 7% |  | 
56 | CCCCc1c(OC(C)=O)c2cccnc2n(-c2cccc(SC)c2)c1=O | 57% |  | 27%
57 | O=c1c(CC2CCCCC2)c(O)c2cccnc2n1-c1ccccc1 | 30% |  | 
58 | CCCCc1c(OC(C)=O)c2cccnc2n(-c2cccc(S(C)(=O)=O)c2)c1=O | 20% |  | 
59 | CCCCc1c(O)c2cccnc2n(-c2ccccc2SC)c1=O | 32% |  | 
60 | CCCCc1c(O)c2cccnc2n(-c2ccc(SC)cc2)c1=O | 86% |  | 8%
61 | CCCCc1c(O)c2cc(Br)cnc2n(-c2ccccc2)c1=O | 73% |  | 5%
62 | CCCCc1c(O)c2cc(OC)cnc2n(-c2ccccc2)c1=O | 3% |  | 
63 | CCCCc1c(O)c2cccnc2n(-c2cccc(Cl)c2C)c1=O | 5% |  | 
64 | C=CCCCCCCCc1c(OC(C)=O)c2cccnc2n(-c2ccccc2)c1=O | 15% |  | 
65 | Cc1c(O)c2cccnc2n(-c2ccccc2)c1=O | 52% |  | 33%
66 | CCCCc1c(OC(C)=O)c2cccnc2n(-c2ccc(SC)cc2)c1=O | 38% |  | 

Row | Structure (SMILES) | inhibition at 10 µM (Cavia porcellus [1]) | inhibition in vivo at 12.5 mg/kg (Cavia porcellus [2]) | inhibition in vivo at 25 mg/kg (Cavia porcellus [3])
67 | CCCCc1c(O)c2cccnc2n(-c2ccc(OC)cc2)c1=O | 87% |  | 51%
68 | CCCCc1c(O)c2cccnc2n(-c2cc(OC)c(OC)c(OC)c2)c1=O | 22% |  | 
69 | CCCCc1ccc(-n2c(=O)c(CCCC)c(O)c3cccnc32)cc1 | 50% |  | 13%
70 | CCCCc1c(O)c2cc3c(nc2n(-c2ccccc2)c1=O)CCC3 | 22% |  | 
71 | CCCCc1c(O)c2cccnc2n(-c2c(C)cccc2C)c1=O | 0% |  | 
72 | CCCCc1c(O)c2ccc(C)nc2n(-c2ccccc2)c1=O | 21% |  | 
73 | O=c1c(-c2ccccn2)c(O)c2cccnc2n1-c1ccccc1 | 84% | 42% | 
74 | CCCCc1c(O)c2cc(O)cnc2n(-c2ccccc2)c1=O | 69% |  | 0%
75 | CCCCc1c(OC(C)=O)c2cccnc2n(-c2ccc([S+](C)[O-])cc2)c1=O (stereo not given) | 11% |  | 
76 | CCCCc1c(O)c2cc3c(nc2n(-c2ccccc2)c1=O)CCCC3 | 38% |  | 
77 | CCCCc1c(OCCCN(C)C)c2cccnc2n(-c2ccccc2)c1=O | 0% |  | 13%
78 | C=CCc1c(OC(C)=O)c2cc(OC)cnc2n(-c2ccccc2)c1=O | 0% |  | 
79 | O=c1c(-c2ccccc2)c(O)c2cccnc2n1-c1ccccc1 | 48% |  | 
80 | CC(O)CCc1c(O)c2cccnc2n(-c2ccccc2)c1=O (stereo not given) | 53% |  | 32%
81 | C=CCOc1c(CCCC)c(=O)n(-c2ccccc2)c2ncccc12 | 0% |  | 
82 | CCCCc1c(O)c2cccnc2n(-c2ccccc2C)c1=O | 55% |  | 9%
83 | CCCCCc1c(O)c2cccnc2n(-c2ccccc2)c1=O | 49% |  | 42%
84 | CCCCc1c(OCC(O)CO)c2cccnc2n(-c2ccccc2)c1=O (stereo not given) | 0% |  | 
85 | CCCCOc1ccc(-n2c(=O)c(CCCC)c(O)c3cccnc32)cc1 | 17% |  | 
86 | CCCCc1c(O)c2cccnc2n(-c2ccc(C(C)=O)cc2)c1=O | 37% |  | 
87 | O=c1c(CCc2ccccn2)c(O)c2cccnc2n1-c1ccccc1 | 58% | 5% | 
